Usually inhibition stands for the change of the read-out against control, counted positive when it falls.

Calls of active or inactive are those of the source.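 How the source made its calls, unless noted: active means NADPH fluorescence slope more negative than the mean of all samples by about 3 SD, 99.7% confidence; inactive means the rest.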

Test [1] in a line: inhibitors of TNFa-induced NFkB p65 translocation, primary screen, imaging, HUVEC, MLSMR starter and 10KST1 sets (AID 438;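 active means inhibition above 20% together with a positive visual image hit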;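 further: compound added about 3h40 before a 20 min TNFalpha stimulation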;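 on inhibition: signal is the nuclear over cytoplasmic p65 intensity ratio per well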). Particulars: HUVEC TNFa-induced p65 nuclear translocation; cell count: measured here: nuclei count (cytotoxicity indicator), at 2.08 µM; inhibition: at 2 µM, stronger effect = higher value, 0% TNFa-plus-vehicle, 100% no-TNFa wells.
Test [2] in a line: endothelial E-selectin expression blockers – imaging, HUVEC, immunofluorescence, MLSMR starter and 10KST1 sets, primary screen (AID 487;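 active means visually confirmed hit in the image check and inhibition above 20%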;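 on inhibition: signal is fraction of cell area covered by stained E-selectin grains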;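 on nuclei count: 100% = median nuclei count of all wells on the same plate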). Conditions: HUVEC TNFalpha-induced E-selectin immunofluorescence imaging, at 2 µM; inhibition: stronger effect = higher value; nuclei count: measured here: cell number, toxicity.
A short description of test [3]: Primary imaging screen for DUSP6 inhibitors that restore phospho-Erk in transfected HeLa cells, chemical complementation (AID 609;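 active means compounds giving at least 50% inhibition in the cell-based MKP-3 phosphatase rescue imaging test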;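 on inhibition: phospho-Erk level distribution per well compared with pooled transfected vehicle control wells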). Conditions: HeLa MKP-3 transfected, phospho-Erk imaging KS statistic, at 10 µM, cells stimulated with TPA for 15 min.
For test [4], the target named is Dual specificity protein phosphatase 6 (Homo sapiens) (UniProt Q16828). The test is described as above. Particulars: HeLa MKP-3 transfected, phospho-Erk imaging KS statistic; at 10 µM; stronger effect = higher value; cells stimulated with TPA for 15 min.
Test [5] addresses Voltage-gated potassium channel subunit beta-2 (Rattus norvegicus) (UniProt P62483). In words: inhibitors of rat Kvbeta2 reductase activity – biochemical, NADPH fluorescence, primary screen (AID 622;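 active means fluorescence slope higher than the sample average by over 3 SD, cut at about -0.22 in these data, passing the limit was not always enough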;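 further: slope of raw intensity against log time taken from 70 to 1610 s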). Particulars: recombinant KvBeta, 4-cyanobenzaldehyde reduction, at 10 µM, stronger effect = higher value.
Test [6] has the same target. In words: enhancers of rat Kvbeta2 NADPH turnover – biochemical, NADPH fluorescence, primary screen (AID 623).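 Further: fluorescence intensity change per second fitted from 20 to 320 s.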 Particulars: Recombinant KvBeta, NADPH fluorescence decrease slope, 10 min; at 10 µM; stronger effect = lower value.
Test [7] addresses Alpha-2C adrenergic receptor (Homo sapiens) (UniProt P18825). In words: compounds altering alpha2C-coupled GIRK flux – cell-based, HEK293 alpha2C/GIRK1/2, thallium flux, primary screen (AID 624;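 active means fluorescence slope after compound addition differing from the mean of all screened samples at 99.7% confidence, in either direction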;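 further: slope of fluorescence ratio to pre-addition baseline per second over 15 to 24 s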). Conditions: thallium flux BTC fluorescence, at 10 µM, actives lie on both sides.
Test [8] is described as follows: inhibitors of larval lipid processing in zebrafish, primary screen, whole organism, PED6 fluorescence, gall bladder and intestine (AID 686;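 active means a full or partial loss of lipid-probe fluorescence in the fish gall bladder, intestine or both, judged by eye; inactive means no fluorescence loss, or compound toxic to the fish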;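 further: larvae 5 to 7 days old with five fish per well; signal comes from phospholipase A2 cleavage of quenched PED6 carried via bile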). Particulars: Zebrafish larvae PED6 lipid processing, fluorescence scoring; screened at 20 µM (by protocol). Put shortly: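 system = live zebrafish larvae aged 5-7 days, whole organism | probe or stimulus = ingested quenched lipid PED6 at 100 nM | doses = 20 µM single dose | timing = overnight exposure | detection = fluorescence microscopy with visual scoring of gall bladder and intestine | read-out = visual per-well fluorescence inhibition score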

A short description of test [9]: loss of swimming-algae plug formation – whole organism, Chlamydomonas reinhardtii, WT vs cilia-less mutant, absorbance, 96-well, primary screen (AID 463189;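 active means inhibition at or above 50% relative to wild type and mutant plate controls; inactive means inhibition below 50%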;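 further: 0% = wild type cc124 cells in DMSO and 100% = ciliumless bld1 mutant cells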). Particulars: Chlamydomonas reinhardtii gravitaxis, OD600 absorbance, 2 days; at 10 µM; stronger effect = higher value.
The mark [10] stands for this setting: measured here: cell density z-score.
Setting [11] is: measured here: nuclear c-Myc green intensity z-score.
The mark [12] stands for this setting: measured here: nuclear pErk red intensity z-score, stronger effect = higher value.

Sequence of Alpha-2C adrenergic receptor (Homo sapiens) (P18825 whole entry, looked up): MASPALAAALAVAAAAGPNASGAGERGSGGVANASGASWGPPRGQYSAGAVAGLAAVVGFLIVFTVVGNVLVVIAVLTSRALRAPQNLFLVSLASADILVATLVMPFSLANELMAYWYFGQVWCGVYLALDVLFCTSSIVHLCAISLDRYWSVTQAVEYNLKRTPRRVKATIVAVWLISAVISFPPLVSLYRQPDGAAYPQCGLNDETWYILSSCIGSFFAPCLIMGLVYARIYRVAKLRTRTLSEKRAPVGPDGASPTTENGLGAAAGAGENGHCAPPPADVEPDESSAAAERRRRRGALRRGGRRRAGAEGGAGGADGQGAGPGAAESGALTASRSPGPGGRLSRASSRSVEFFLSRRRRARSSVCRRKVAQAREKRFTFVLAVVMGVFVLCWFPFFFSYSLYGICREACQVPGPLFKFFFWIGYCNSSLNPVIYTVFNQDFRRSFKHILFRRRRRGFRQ
Sequence of Voltage-gated potassium channel subunit beta-2 (Rattus norvegicus) (P62483 whole entry, looked up): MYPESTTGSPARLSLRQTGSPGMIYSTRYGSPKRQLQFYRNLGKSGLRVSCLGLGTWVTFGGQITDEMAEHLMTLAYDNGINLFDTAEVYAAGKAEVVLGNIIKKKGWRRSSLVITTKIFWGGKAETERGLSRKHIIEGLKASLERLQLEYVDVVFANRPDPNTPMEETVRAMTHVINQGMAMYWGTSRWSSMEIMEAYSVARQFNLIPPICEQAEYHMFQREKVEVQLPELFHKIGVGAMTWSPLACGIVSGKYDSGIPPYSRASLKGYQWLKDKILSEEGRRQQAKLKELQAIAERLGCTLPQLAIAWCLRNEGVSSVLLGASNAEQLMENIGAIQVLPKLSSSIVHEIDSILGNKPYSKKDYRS
Sequence of Dual specificity protein phosphatase 6 (Homo sapiens) (Q16828 whole entry, looked up): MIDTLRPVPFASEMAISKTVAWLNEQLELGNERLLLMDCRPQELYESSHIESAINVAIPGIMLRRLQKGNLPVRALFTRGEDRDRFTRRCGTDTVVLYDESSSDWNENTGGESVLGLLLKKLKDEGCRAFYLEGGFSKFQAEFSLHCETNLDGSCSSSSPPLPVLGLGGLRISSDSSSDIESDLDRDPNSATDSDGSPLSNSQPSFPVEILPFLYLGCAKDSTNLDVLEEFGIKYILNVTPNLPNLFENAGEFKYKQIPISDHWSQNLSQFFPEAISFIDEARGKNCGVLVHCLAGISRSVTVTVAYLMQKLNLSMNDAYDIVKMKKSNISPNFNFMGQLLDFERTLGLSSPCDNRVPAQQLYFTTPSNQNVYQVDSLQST

Turning to `COC(=O)CSc1nc(N)c2c3c(sc2n1)CCCC3`, in test [1], the cell count was 627. Moreover, the inhibition in test [1] was -10.6% (inactive); in test [2] it was -9.7% (inactive); in test [4], 4.37% (inactive); in [9], -6.63% (inactive). In test [2], this compound gave a nuclei count of 172%. The z-score was -2.1 in test [3] (setting [10]), 0.19 in test [3] (setting [11]) and 1.1 in [3] (setting [12]). For the same compound, the fluorescence slope in test [5] is -0.355 (inactive). Also, the NADPH fluorescence slope in [6] is -6.3e-05 (inactive). Further, the slope in test [7] was 0.00567 (inactive). Also, the outcome in [8] was inactive.

For the compound `COc1ccc(C(CC(=O)O)NC(=O)OC(C)(C)C)cc1` (centres undefined), the cell count in [1] was 352. For the same compound, the inhibition in test [1] is -12.3% (inactive); in test [2] it was -60.6% (inactive); in test [4], -7.01% (inactive); in test [9], -3.6% (inactive). The compound further registered a nuclei count in [2] of 167%. For the same compound, the z-score is 0.0535 in [3] (setting [10]), 0.856 in test [3] (setting [11]) and 1.62 in test [3] (setting [12]). Besides, the fluorescence slope in [5] is -0.414 (inactive). The NADPH fluorescence slope in [6] is -0.000134 (inactive). In addition, the slope in test [7] was 0.00454 (inactive). In addition, the outcome in [8] was inactive.

As for `CCN(CC)CCN1C(=O)C(=O)/C(=C(/O)c2ccc(Cl)cc2)C1c1ccncc1` (centres undefined), the cell count in [1] is 358. Besides, the inhibition in [1] is 3.7% (inactive); in test [2] it was -38.6% (inactive); in test [4] it was 26.6% (inactive); in test [9], 21.1% (inactive). For the same compound, the nuclei count in test [2] worked out at 64.8%. The z-score in test [3] (setting [10]) is -0.384; in test [3] (setting [11]) it was 0.846; in test [3] (setting [12]), -1.58. In addition, the fluorescence slope in [5] is -0.357 (inactive). For the same compound, the NADPH fluorescence slope in test [6] was -2e-05 (inactive). For the same compound, the slope in test [7] is 0.00633 (inactive). Moreover, the outcome in [8] was inactive.

For `CCOc1ccc(C2=Nn3c(nnc3-c3ccccn3)SC2)cc1`, the cell count in test [1] came to 493. In addition, the inhibition is 1.1% (inactive) in test [1], -197% (inactive) in [2], -13.3% (inactive) in test [4] and 0.114% (inactive) in test [9]. This compound also registered a nuclei count in test [2] of 107%. Besides, the z-score was 1.13 in test [3] (setting [10]), -0.317 in test [3] (setting [11]) and 0.587 in [3] (setting [12]). In addition, the fluorescence slope in test [5] is -0.467 (inactive). In test [6], the NADPH fluorescence slope is -3.6e-05 (inactive). In addition, in [7], the slope is 0.00617 (inactive). Also, in [8], the compound was called inactive.

`CCCCNC(=O)N1CCOCCOCCN(C(=O)NCCCC)CCOCC1`: the cell count in test [1] stood at 524. Further, the inhibition was -14.1% (inactive) in test [1], -164% (inactive) in test [2], 31.7% (inactive) in test [4] and 9.99% (inactive) in test [9]. The compound also yielded a nuclei count in test [2] of 138%. The z-score in test [3] (setting [10]) is 2.57; in test [3] (setting [11]), -1.63; in [3] (setting [12]), -0.914. The fluorescence slope in [5] was -0.55 (inactive). The NADPH fluorescence slope in test [6] was -2.2e-05 (inactive). The slope in test [7] was 0.0049 (inactive). In addition, in test [8], the outcome was inactive.

Take `COc1cc(-c2nn3c(-c4ccco4)nnc3s2)cc(OC)c1OC`: the cell count in test [1] was found to be 483. The inhibition in test [1] is -2.2% (inactive); in test [2] it was -67.5% (inactive); in [4] it was -2.47% (inactive); in test [9], 4.86% (inactive). Moreover, the nuclei count in test [2] was 99.3%. Further, the z-score in [3] (setting [10]) is -0.638; in [3] (setting [11]), -0.467; in test [3] (setting [12]), 0.841. Moreover, the fluorescence slope in [5] was -0.471 (inactive). Moreover, in [6], the NADPH fluorescence slope was 3.2e-05 (inactive). Also, the slope in test [7] is 0.0061 (inactive). Moreover, the compound was called inactive in [8].

`CCn1c(SC(C)C(=O)O)nc2sc3c(c2c1=O)CCC3` (centres undefined): the cell count in test [1] was determined as 614. The inhibition in test [1] is -11.3% (inactive); in [2], 46% (inactive); in test [4], -2.29% (inactive); in [9], 7.74% (inactive). In test [2], this compound yielded a nuclei count of 108%. In addition, the z-score in test [3] (setting [10]) was 0.34; in [3] (setting [11]) it was -0.588; in test [3] (setting [12]) it was -0.0983. Further, the fluorescence slope in [5] is -0.401 (inactive). Further, in test [6], the NADPH fluorescence slope was -3.8e-05 (inactive). Further, in test [7], the slope is 0.0197 (active). For the same compound, in test [8], the outcome was inactive.

Take `CC(C)CN1C(=O)NC(NC(=O)c2cccnc2)(C(F)(F)F)C1=O` (centres undefined): the cell count in [1] came out at 488. The inhibition is -2.8% (inactive) in test [1], -106% (inactive) in [2], 1.75% (inactive) in [4] and -0.985% (inactive) in test [9]. In addition, in test [2], the nuclei count stood at 130%. The z-score in test [3] (setting [10]) was 0.462; in test [3] (setting [11]) it was -0.157; in [3] (setting [12]), -1.2. Further, the fluorescence slope in [5] was -0.505 (inactive). Moreover, the NADPH fluorescence slope in test [6] is -7.1e-06 (inactive). In addition, the slope in [7] was 0.00612 (inactive). Further, the call in test [8] was inactive.

In the case of `CCOC(=O)N1CC=C2C(C#N)=C(N)C(C#N)(C#N)[C@H](c3cccs3)[C@H]2C1`, the cell count in [1] is 664. In addition, the inhibition in test [1] is -14.7% (inactive); in test [2] it was 44.9% (inactive); in test [4], 11% (inactive); in [9] it was 26.4% (inactive). For the same compound, the nuclei count in test [2] turned out to be 144%. The z-score was 0.0987 in [3] (setting [10]), -0.332 in test [3] (setting [11]) and -1.22 in [3] (setting [12]). In [5], the fluorescence slope is -0.367 (inactive). Besides, the NADPH fluorescence slope in test [6] was -2e-05 (inactive). For the same compound, the slope in [7] was 0.00502 (inactive). In test [8], the outcome was inactive.

In the case of `CCOC(=O)c1ccccc1OCc1cc(/C=N/n2cncn2)ccc1OC`, in [1], the cell count amounted to 430. The inhibition was -16.8% (inactive) in test [1], -87.5% (inactive) in test [2], -2.29% (inactive) in test [4] and -0.944% (inactive) in [9]. For the same compound, the nuclei count in test [2] amounted to 169%. Further, the z-score in test [3] (setting [10]) is 0.277; in [3] (setting [11]), 0.212; in test [3] (setting [12]), -0.384. Also, the fluorescence slope in test [5] is -0.358 (inactive). Besides, in [6], the NADPH fluorescence slope was 1.8e-05 (inactive). For the same compound, the slope in [7] is 0.00447 (inactive). In test [8], the compound was classed as inactive.

Take `CC1(C)Cc2c(sc3[nH]c(=S)n(Cc4ccco4)c(=O)c23)CO1`: in [1], the cell count stood at 541. Further, the inhibition in test [1] was -15.5% (inactive); in test [2], -74.4% (inactive); in test [4] it was -2.69% (inactive); in test [9], -12.6% (inactive). In test [2], the nuclei count amounted to 117%. Also, the z-score in test [3] (setting [10]) was -0.898; in test [3] (setting [11]), -0.375; in test [3] (setting [12]), -0.762. The fluorescence slope in test [5] is -0.361 (inactive). The NADPH fluorescence slope in [6] is 2.2e-05 (inactive). Moreover, the slope in test [7] was 0.0124 (active). For the same compound, the outcome in [8] was inactive.

As for `CCCCn1c(C)cc2cc(O)ccc21`, in test [1], the cell count is 320. The inhibition in test [1] is -9.2% (inactive); in test [2], -73.6% (inactive); in [4], -8.76% (inactive); in [9], -7.64% (inactive). Also, the nuclei count in [2] worked out at 154%. Moreover, the figures for the z-score in test [3] (setting [10]), in [3] (setting [11]) and in test [3] (setting [12]) were -1.22, 2.41 and 1.37, respectively. In test [5], the fluorescence slope is -0.432 (inactive). Besides, the NADPH fluorescence slope in [6] is -0.000136 (inactive). Further, the slope in [7] is 0.00664 (inactive). The call in test [8] was inactive.

With `O=C(NCCN1CCOCC1)c1cc2n(n1)C(C(F)(F)F)CC(c1ccc(F)cc1)N2` (centres undefined), the cell count in test [1] worked out at 341. The inhibition was -2.3% (inactive) in test [1], -22.1% (inactive) in [2], 7.48% (inactive) in test [4] and -15.3% (inactive) in test [9]. In [2], this compound showed a nuclei count of 104%. Further, the z-score in [3] (setting [10]) was -1.73; in test [3] (setting [11]), 1.46; in [3] (setting [12]), -0.339. Besides, the fluorescence slope in [5] was -0.529 (inactive). Besides, the NADPH fluorescence slope in test [6] is -9.5e-05 (inactive). Besides, in [7], the slope is 0.00574 (inactive). For the same compound, the outcome in [8] was inactive.

The values above are taken from PubChem BioAssay.
